# Hits are enriched below; roughly 2.8% of the tested compounds scored in any of these assays.
# DENV2 CPE rescue: inhibitors of DENV2 cytopathic effect; DENV2-infected cells, cytopathic effect rescue, plate reader; CPE inhibition, % at 9.99 µM; 350,000 compounds, 1.7% hits; AID 651640; in the data active = CPE inhibition above about 20%, passing the limit was not always enough; inconclusive = no clear call, values can overlap the other calls; tested in BHK-21 cells;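 also: 0% = median of neutral control wells and 100% = median of positive control wells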
# SIRT5 inh: sirtuin-5 (human) deacylase inhibition. 330,000 compounds, 1.1% hits. inhibition, % at 15 µM. Purified SirT5, succinyl-peptide AMC, trypsin-coupled fluorescence. Q9NXA8. AID 652115; in the data active = inhibition above about 15%; inconclusive = no clear call, values can overlap the other calls
# E-selectin induc: E-selectin induction on HUVECs. HUVEC E-selectin immunofluorescence imaging; normalized: neutral wells 0, TNF-alpha wells 100. AID 686992. 260,000 compounds, 0.37% hits. P16581. activation, % at 7.58 µM;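 active = mean E-selectin-positive cell signal at least 10% of the positive control, reached in at least 60% of replicates, without over 20% cell loss; inconclusive = no rule given, readout overlaps actives, possibly toxicity-flagged; inactive = the rest, including those meeting only one limit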
# Target sequence (P16581 whole entry, looked up): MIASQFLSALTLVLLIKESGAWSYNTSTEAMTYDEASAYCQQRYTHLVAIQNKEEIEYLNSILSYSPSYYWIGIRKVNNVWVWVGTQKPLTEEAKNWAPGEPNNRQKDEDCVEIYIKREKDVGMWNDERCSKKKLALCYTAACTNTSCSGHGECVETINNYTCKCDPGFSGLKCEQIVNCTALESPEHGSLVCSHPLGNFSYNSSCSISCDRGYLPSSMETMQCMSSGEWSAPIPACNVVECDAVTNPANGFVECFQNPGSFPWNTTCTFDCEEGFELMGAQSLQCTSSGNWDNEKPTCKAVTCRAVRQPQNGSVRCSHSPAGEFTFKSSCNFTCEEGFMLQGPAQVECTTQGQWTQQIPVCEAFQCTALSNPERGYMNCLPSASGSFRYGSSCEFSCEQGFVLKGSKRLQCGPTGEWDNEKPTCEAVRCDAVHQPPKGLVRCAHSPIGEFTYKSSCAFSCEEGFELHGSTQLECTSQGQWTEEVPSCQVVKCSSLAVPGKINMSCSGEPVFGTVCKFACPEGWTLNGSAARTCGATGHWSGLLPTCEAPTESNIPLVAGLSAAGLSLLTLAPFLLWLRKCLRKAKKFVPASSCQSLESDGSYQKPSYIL
#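 Read-out: % PE-positive cells | Test system: HUVEC | Doses: One compound dose added by pin transfer | Buffer or medium: EGM-2 over gelatin coat | Signal: Immunofluorescence imaging | Benchmarks: TNF-alpha, DMSO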
# Starred values were filed as active, the others as inactive; ? = inconclusive; · = not tested or not shown; ! = a repeat was not active.
SMILES,DENV2 CPE rescue,SIRT5 inh,E-selectin induc
O=S(=O)(c1ccc2c(c1)OCCO2)N1CCN(S(=O)(=O)c2c(F)cc(F)cc2F)CC1,-14.2,·,0.0
O=C(C[C@H]1C[C@@H]2c3cc(NC(=O)CC4CC4)ccc3O[C@@H]2[C@@H](CO)O1)NCc1ccccc1F,6.8,-1.7,-0.3
O=C(CSCc1ccc([N+](=O)[O-])cc1)Nc1ccc(S(=O)(=O)N2CCCCCC2)cc1,79.7*,1.4,-0.9
COc1ccc2c3c(n(C)c2c1)[C@H](CO)N(C(C)=O)CC31CCN(Cc2nccs2)CC1,-6.4,·,-0.2
CO[C@@H]1CN(C)C(=O)c2ccc(NC(=O)c3ccccc3F)cc2OC[C@H](C)NC[C@@H]1C,-10.8,-1.8,-0.1
C[C@H](CO)N1C[C@H](C)[C@H](CN(C)C(=O)c2ccncc2)OCCCC[C@H](C)Oc2ccc(NS(=O)(=O)c3cn(C)cn3)cc2C1=O,24.3*,-0.8,0.0
CC(=O)N1CC(=O)N2[C@H](CO)[C@@H](c3ccc(-c4cccc(C(=O)N(C)C)c4)cc3)[C@@H]2C1,8.0,-0.3,-0.1
Cc1noc(C)c1NC(=O)N(C)C[C@@H]1OCCCC[C@H](C)Oc2ccc(NC(=O)c3ccncc3)cc2C(=O)N([C@@H](C)CO)C[C@@H]1C,17.8,-1.8,-0.1
CS(=O)(=O)N1CC(=O)N2[C@H](C1)[C@H](c1ccc(C#Cc3cccc(F)c3)cc1)[C@@H]2CO,-0.6,2.7,-0.1
C[C@H](CO)N1C[C@H](C)[C@@H](CN(C)S(=O)(=O)c2ccc(F)cc2)Oc2ccc(NC(=O)CCN3CCOCC3)cc2C1=O,?,15.1*!,0.1
CCc1cnc(N2[C@@H](C#N)[C@H](c3ccc(C4=CCCCC4)cc3)[C@@H]2CO)s1,-0.4,0.8,-0.2
C/C=C/c1ccc2c(c1)O[C@H](CN(C)C(=O)Nc1cc(F)ccc1F)[C@H](C)CN([C@@H](C)CO)S2(=O)=O,2.3,5.7,0.2
C[C@@H]1CN([C@@H](C)CO)C(=O)c2cc(NC(=O)Nc3ccc4c(c3)OCO4)ccc2O[C@@H]1CN(C)CC1CCCCC1,-2.6,9.1,19.4
O=C(NCc1ccccc1)c1cc(-c2ccncc2)nc2ccc(S(=O)(=O)N3CCOCC3)cc12,-11.2,0.7,·
CS(=O)(=O)N1C[C@H](O)COC[C@@H]2O[C@@H](CC(=O)NCc3ccc(-c4ccccc4)cc3)CC[C@H]21,-2.8,·,0.3
CC(Sc1nnnn1-c1ccccc1)C(=O)NC1CCCC1 (centres undefined),-0.9,-1.5,·
C[C@@H]1CCCCO[C@H](CN(C)C(=O)Cc2ccccc2)[C@H](C)CN([C@@H](C)CO)C(=O)c2cc(NC(=O)Nc3ccc(C(F)(F)F)cc3)ccc2O1,44.2*,-1.4,1.7
C[C@H]1CN([C@@H](C)CO)C(=O)c2cccc(NC(=O)c3ccc(-c4nccs4)cc3)c2O[C@@H]1CN(C)Cc1ccc(C(=O)O)cc1,-13.1,3.3,0.1
O=C(NCC1CC1)c1onc(CSc2ccc(F)c(F)c2)c1C(=O)NCC1CC1,63.5*,6.3,-0.2
CCC(=O)N[C@@H]1C=C[C@@H](CC(=O)NCCN2CCCCC2)O[C@@H]1CO,?,-6.0,-0.3
C[C@H](O)C#Cc1cnc2c(c1)C(=O)N([C@H](C)CO)C[C@H](C)[C@@H](CN(C)CC1CCCC1)O2,6.7,21.3*,1.3
O=C(NCCCN1CCOCC1)C1CCC(=O)N1CCc1ccccc1 (centres undefined),28.6*,-1.1,0.0
C[C@@H]1CCCCO[C@@H](CN(C)CC2CCCCC2)[C@H](C)CN([C@@H](C)CO)C(=O)c2cc(NS(=O)(=O)c3ccc(Cl)cc3)ccc2O1,-23.9,·,0.0
O=C(C[C@H]1C=C[C@@H](NS(=O)(=O)c2cccc(F)c2)[C@@H](CO)O1)N1CCCCC1,2.1,-6.5,0.6
NC(=S)NN=Cc1ccc(-c2ccc(S(=O)(=O)Nc3ncccn3)cc2)o1,8.4,46.1*,·
SMILES,DENV2 CPE rescue,SIRT5 inh,E-selectin induc
Cc1cc(C)nc(SCC(=O)N/N=C/c2cccc([N+](=O)[O-])c2)n1,-5.3,-2.9,·
CCC(=O)Nc1ccc2c(c1)C(=O)N(C)C[C@@H](OC)[C@@H](C)CN(CCc1ccccc1)[C@@H](C)CO2,8.7,-1.2,-0.2
CO[C@@H]1CN(C)C(=O)c2ccc(NC(=O)c3cnccn3)cc2OC[C@H](C)N(CC2CC2)C[C@@H]1C,2.5,-15.7,4.5
O=C(C1CCC1)N1CC2(C1)[C@H](c1ccccc1)[C@@H](CO)N2Cc1ccccc1F,-14.1,-11.2,0.0
CN1c2ccc(-c3ccc(F)cc3)cc2[C@H]2[C@H](CCN2C(=O)c2ccc(F)cc2)[C@@H]1CO,-16.9,5.8,0.4
CCCN1[C@H](C(=O)OC)[C@@H](CO)[C@@H]2Cn3c(ccc(-c4ccccc4OC)c3=O)[C@@H]21,-5.3,2.9,-1.5
C[C@@H]1CN([C@H](C)CO)C(=O)c2cc(-c3ccc(C(=O)N(C)C)cc3)cnc2O[C@H]1CN(C)C,-0.4,-8.9,1.0
C[C@@H]1CCCCO[C@@H](CN(C)CC2CCCCC2)[C@H](C)CN([C@H](C)CO)C(=O)c2cc(NS(=O)(=O)c3ccc(Cl)cc3)ccc2O1,-22.2,·,0.0
C[C@@H]1CN([C@H](C)CO)C(=O)Cc2cc(NS(=O)(=O)c3ccccc3)ccc2O[C@@H]1CN(C)Cc1ccc(Cl)c(Cl)c1,7.7,-1.3,0.1
CCC(CC)CN1CCC(CN2C(=S)NC[C@@H]2[C@@H](C)CC)CC1,-3.7,19.1*,0.0
C[C@H]1CCCCO[C@H](CN(C)C(=O)Nc2ccc(C(F)(F)F)cc2)[C@@H](C)CN([C@@H](C)CO)C(=O)c2cc(NC(=O)Cc3ccccc3)ccc2O1,14.4,·,0.0
COc1ccc(NC(=O)CN(C)C(=O)CCSc2ccc(C)cc2)cc1,61.9*,-2.7,·
Cc1cc(C)c(OCCOCCN(C)C)c(Br)c1,-4.8,-2.8,0.2
C[C@@H]1CCCCO[C@H](CN(C)Cc2ccc(C(F)(F)F)cc2)[C@H](C)CN([C@H](C)CO)C(=O)c2cc(NS(=O)(=O)c3ccc(F)cc3)ccc2O1,30.0*,16.7*,0.0
COc1ccc(C2C(C(=O)c3ccccc3)N3c4ccccc4C=CC3C2[N+](=O)[O-])cc1 (centres undefined),3.4,-1.3,119.6*
C[C@H](CO)N1C[C@H](C)[C@@H](CN(C)C(=O)C2CCC2)Oc2cc(-c3ccncc3)ccc2S1(=O)=O,·,·,1.3
Cc1ccc([C@H]2N[C@]3(CCCN(Cc4ccco4)C3=O)[C@H]3C(=O)N(C)C(=O)[C@@H]23)cc1,59.5*,-1.1,·
CN1C(=O)c2cc(NC(=O)c3cccc(F)c3)ccc2OC[C@H]2O[C@@H](CC(=O)N3CCc4ccccc4C3)CC[C@H]21,31.5*,-2.0,0.3
Cc1noc(C)c1S(=O)(=O)Nc1ccc2c(c1)C(=O)N([C@@H](C)CO)C[C@H](C)[C@@H](CN(C)Cc1ccc(Cl)c(Cl)c1)OCCCC[C@H](C)O2,22.5*,5.2,-0.2
Cc1ccc(S(=O)(=O)Nc2ccc3c(c2)C(=O)N([C@@H](C)CO)C[C@H](C)[C@H](CN(C)Cc2ccccc2)OCCCC[C@H](C)O3)cc1,-25.7,·,·
CN1c2ccc(Br)cc2[C@@H]2[C@@H](CCN2C(=O)C2CCCCC2)[C@@H]1CO,67.1*,3.4,0.4
Cc1noc(C)c1NC(=O)N(C)C[C@H]1OCCCC[C@H](C)Oc2ccc(NC(=O)c3ccncc3)cc2C(=O)N([C@@H](C)CO)C[C@@H]1C,8.2,-1.8,-0.2
CCC(=O)Nc1ccc2c(c1)C(=O)N(C)C[C@H](OC)[C@@H](C)CN(C(=O)C1CC1)[C@H](C)CO2,14.7,-10.0,-0.1
COCC(=O)N1CCCCN2[C@@H](CO)[C@@H](c3ccc(-c4ccc(F)cc4)cc3)[C@@H]2C1,27.7*,1.0,0.0
CCOC(=O)CN1C(=O)S/C(=C\c2ccc(-c3ccc(C(=O)O)c(Cl)c3)o2)C1=O,0.2,12.4,-0.1
CCOC(=O)C(NC(C)=O)(Nc1ccc(S(=O)(=O)Nc2ncccn2)cc1)C(F)(F)F (centres undefined),3.8,19.0*,·
COc1ccc(CN2C(=O)CCC2(C)c2nnnn2Cc2ccccc2)cc1 (centres undefined),84.5*,·,0.1

# Screening results from PubChem.
